PDI inh: PDI (human) enzyme inhibition; inhibition, % at 10 µM; PDI insulin aggregation turbidity, A650, 90 min; P07237; 350,000 tested, 0.052% active;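 active = mean inhibition across replicates of 30% or more, whatever share of single replicates reach that level; inconclusive = mean inhibition below 30% while every single replicate reaches 30%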
MLL AF4-AF9 inh: MLL-AF4/AF9 protein interaction inhibition; P42568; AlphaScreen, biotin-AF4 peptide binding to FLAG-AF9; inhibition, % at 10 µM; 350,000 tested, 0.47% active;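 active = every replicate reaching a set inhibition limit, whatever the replicate mean, cut at about 25% in these data; inconclusive = mean inhibition reaches that limit but some replicates miss it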;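 note: 0% = plate neutral control median and 100% = total signal loss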
Target sequence (P42568 whole entry, looked up): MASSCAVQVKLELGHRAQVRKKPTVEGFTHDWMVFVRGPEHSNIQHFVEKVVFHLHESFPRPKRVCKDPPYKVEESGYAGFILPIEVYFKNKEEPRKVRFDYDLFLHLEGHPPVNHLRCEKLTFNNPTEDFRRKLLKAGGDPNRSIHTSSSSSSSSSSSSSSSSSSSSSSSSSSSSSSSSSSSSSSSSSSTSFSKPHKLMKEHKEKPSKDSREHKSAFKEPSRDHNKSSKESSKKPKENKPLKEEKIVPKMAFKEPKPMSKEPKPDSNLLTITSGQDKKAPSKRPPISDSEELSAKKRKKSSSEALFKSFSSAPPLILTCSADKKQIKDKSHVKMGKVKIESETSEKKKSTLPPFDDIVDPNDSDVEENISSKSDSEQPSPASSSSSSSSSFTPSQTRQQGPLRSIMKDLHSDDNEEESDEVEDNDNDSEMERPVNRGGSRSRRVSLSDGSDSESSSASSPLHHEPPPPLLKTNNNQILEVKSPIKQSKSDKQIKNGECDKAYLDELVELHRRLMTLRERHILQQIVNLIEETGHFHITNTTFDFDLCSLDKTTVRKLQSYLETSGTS
ERp5 inh: blocks human ERp5 reductase activity on insulin; AID 651711; inhibition, % at 9.99 µM; Q15084; 350,000 tested, 0.05% active; ERp5 insulin aggregation, absorbance 650 nm, 90 min;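 active = mean replicate inhibition above about 25%, with every replicate also reaching it, limit read from the data, passing the limit was not always enough; inconclusive = only one of those two criteria met; inactive = neither criterion met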
SIRT5 block: sirtuin-5 (human) deacylase inhibition. 330,000 tested, 1.1% active. Q9NXA8. Purified SirT5, succinyl-peptide AMC, trypsin-coupled fluorescence. inhibition, % at 15 µM; in the data active = inhibition above about 15%; inconclusive = no clear call, values can overlap the other calls
FN deposition inh: fibronectin deposition inhibition | inhibition, % at 12.6 µM | 350,000 tested, 0.086% active | AID 743247 | AH1F fibroblasts, Alexa488-fibronectin deposition fluorescence, overnight;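 active = mean inhibition across replicates of 30% or more, regardless of how many single replicates reach that level; inconclusive = mean under 30% yet at least half of replicates reach 30%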;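 note: positive control wells lacked labelled fibronectin entirely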
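Assay system: AH1F fibroblast monolayer, labelled fibronectin deposition. Amount: 10000 cells per well. Also added: labelled fibronectin 24 nM. Compound: single-point pinned compound. Incubation: cell attachment 1 h, compound and FN exposure overnight. Detection: fluorescence after three HBSS washes, excitation 485 nm, emission 525 nm. Read-out: inhibition of fibronectin deposition signal.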
The depositor's hits bear a star; ? = inconclusive; / = no result shown; ! = not active in a repeat. Shown are actives, neighbours in structure and some others; about 1.3% of the full set was active somewhere.

SMILES | PDI inh | MLL AF4-AF9 inh | ERp5 inh | SIRT5 block | FN deposition inh
Cc1ccccc1NC(=S)N/N=C/c1ccc(O)cc1O | -9 | 11 | 0 | 16* | 9
O=C(O)c1ccc(COc2ccc([N+](=O)[O-])cc2)o1 | 2 | -2 | 0 | 19* | 2
CSc1nsc(SCC(=O)N2CCCc3ccccc32)n1 | -5 | / | / | / | /
COCCNC(=O)C[C@@H]1C[C@@H]2c3cc(NC(=O)NC4CCCC4)ccc3O[C@@H]2[C@H](CO)O1 | / | 1 | 14 | -6 | /
CSc1ncc(S(=O)(=O)c2ccccc2)c(=O)[nH]1 | 10 | -3 | 3 | 20* | -24
CC(=O)c1ccc2c(c1)N(CCCN1CCC(CCO)CC1)c1ccccc1S2 | -1 | 6 | -4 | 4 | 13
Cc1ccc(NC(=O)Nc2ccc3c(c2)nnn3C)cc1C | 6 | -7 | 2 | -4 | -5
C[C@@H]1CN([C@@H](C)CO)C(=O)c2cc(-c3cccc(F)c3)cnc2O[C@H]1CN(C)C | / | -2 | -6 | 20* | -4
C[C@H](CO)N1C[C@H](C)[C@@H](CN(C)Cc2ccc(C(F)(F)F)cc2)Oc2ccc(NS(=O)(=O)c3ccc(F)cc3)cc2CC1=O | / | -1 | -1 | 35* | /
O=C(Nc1ccc2c(c1)OCO2)N[C@@H]1CC[C@H](CCNC(=O)C2CC2)O[C@@H]1CO | / | -6 | 0 | 3 | -1
O=c1ncn(-c2cccc([N+](=O)[O-])c2)c2ccccc12 | 0 | 2 | -4 | 1 | 2
CO[C@H]1CN(C)C(=O)c2cc(NC(C)=O)ccc2OC[C@@H](C)N(CCC(F)(F)F)C[C@H]1C | / | -15 | 1 | 16* | -4
CN1CCN(c2nc3ccccc3nc2C(C#N)C(=O)OC2CCCCC2)CC1 (stereo unspecified) | 4 | / | / | / | /
CCOc1ccc(C(=O)OCC(=O)Nc2cccnc2Cl)cc1OCC | -2 | -1 | 2 | -1 | 7
O=C(NC(c1ccc(-c2ccccc2)cc1)c1cnccn1)C1CCN(Cc2ccc(Cl)c(Cl)c2)CC1 (stereo unspecified) | 13 | 1 | 3 | -3 | 3
CN(C(=O)CC1C(=O)NCCN1Cc1ccccc1C(F)(F)F)C1CCOCC1 (stereo unspecified) | -6 | 0 | 5 | 32* | 3
CCC(=O)N1CC2(CN(Cc3ccccc3Cl)C2)c2c([nH]c3cc(OC)ccc23)[C@@H]1CO | / | 29* | -4 | -3 | /
Cc1ccc(S(=O)(=O)N[C@@H]2C=C[C@H](CC(=O)N3CCN(c4ccccc4)CC3)O[C@@H]2CO)cc1 | / | 1 | -6 | 25* | -3
Cc1c(C(=O)N(Cc2ccc(F)cc2)C2CCS(=O)(=O)C2)oc2ccccc12 (stereo unspecified) | 8 | -3 | 0 | -1 | -11
C[C@@H]1CN([C@H](C)CO)C(=O)Cc2cc(NS(=O)(=O)c3cccs3)ccc2O[C@H]1CN(C)Cc1ccc(-c2ccccc2)cc1 | / | 2 | -4 | 9 | -4
COc1ccc(NC(=O)CN2CCN(c3ccccn3)CC2)cc1Cl | -3 | -10 | -2 | 29* | -1
NS(=O)(=O)c1cccc2c1c([N+](=O)[O-])cc1nc(O)c(O)nc12 | 0 | 1 | -3 | 16* | -4
CCOC(=O)N1CCN(S(=O)(=O)c2c(C)nc3scc(C)n3c2=O)CC1 | -3 | 0 | 3 | 31* | 2
O=C(CC(=O)NCc1ccc(Cl)cc1)NCc1ccccc1 | -1 | -4 | 1 | -3 | -1
COc1ccc(-c2ccc3c(c2)[C@@H]2[C@@H](CCN2C(=O)NC2CCCCC2)[C@@H](CO)N3C)cc1 | / | 7 | -4 | 7 | -5
SMILES | PDI inh | MLL AF4-AF9 inh | ERp5 inh | SIRT5 block | FN deposition inh
C[C@H]1CN([C@@H](C)CO)C(=O)c2cc(-c3ccc(C#N)cc3)cnc2O[C@@H]1CN(C)C(=O)Nc1ccc(C(F)(F)F)cc1 | / | -1 | 3 | 19* | -6
CC[C@H](C)[C@@H]1NC(=O)[C@@H](CC(C)C)NC(=O)[C@H](C(C)C)NC(=O)[C@H]2CSSC[C@H](NC1=O)C(=O)N2 | / | -3 | 6 | 2 | 34*
O=C(O)CCNC(=O)c1ccc(NC(=O)C(c2ccccc2)c2ccccc2)cc1 | 4 | 3 | 4 | 57* | -3
CCCCc1nnc(NC(=O)CSc2nc(O)c(-c3ccccc3)c(=O)[nH]2)s1 | 3 | -2 | 0 | 3 | -10
COc1ccc(S(=O)(=O)N(C)C[C@@H]2Oc3c(NS(C)(=O)=O)cccc3C(=O)N([C@@H](C)CO)C[C@H]2C)cc1 | -1 | -2 | 8 | 20*! | -1
CO[C@H]1CN(C)C(=O)c2cc(NC(=O)NC3CCCCC3)ccc2OC[C@H](C)N(CCc2ccccc2)C[C@@H]1C | / | 3 | -1 | 25* | -5

Source: PubChem BioAssay (Broad Institute)
